Only some compounds are listed: those with a hit (about 2.9% of all), similar ones and a draw of the others.
MEKK3 PB1 HTS = modulators of MEKK3-MEK5 PB1 binding, primary screen, biochemical, wildtype MEKK3, multiplex bead flow cytometry, Alexa488-MEK5 | bead-based flow cytometry, Alexa488-MEK5 binding to MEKK3; actives lie on both sides; 0 = blocked by unlabeled MEK5, 100 = vehicle | binding response (% of control), % at 10 µM | 290,000 tested, 1.4% active | AID 1529, 2009;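 active means binding response more than 3 SD above or below the average of its plate-row segment, actives on both sides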;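 further: Alexa488 bead fluorescence after subtracting the streptavidin-only scavenger bead signal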
MEKK2 mut-MEK5 = MEK5 binding signal on mutant MEKK2 PB1, primary screen, biochemical, multiplex bead flow cytometry, Alexa488-MEK5. Alexa488-MEK5 binding to MEKK2 mutant. percent response, % at 10 µM. 290,000 tested, 0.35% active; in the data active means percent response above about 24%, passing the limit was not always enough
UBC13 inh = UBC13 polyubiquitin chain formation inhibitors, primary screen, biochemical, TR-FRET, uHTS | Ubiquitin-conjugating enzyme E2 N (Homo sapiens), P61088 | inhibition, % at 20 µM | 330,000 tested, 0.47% active | AID 485273, 2010; in the data active means inhibition above about 45%, passing the limit was not always enough
Apaf-1 inh = inhibitors of human Apaf-1 apoptosome, primary screen, biochemical, DEVD-Rh110 fluorescence, uHTS. Apoptotic protease-activating factor 1 (Homo sapiens), O14727. reconstituted apoptosome caspase-3 activity. inhibition, % at 20 µM. 330,000 tested, 0.71% active. AID 489030, 2010; active means inhibition of at least 40% at 20 µM;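 further: plate controls were DMSO wells for no effect and DEVD-CHO caspase inhibitor wells for full effect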
Target sequence (O14727 whole entry, looked up): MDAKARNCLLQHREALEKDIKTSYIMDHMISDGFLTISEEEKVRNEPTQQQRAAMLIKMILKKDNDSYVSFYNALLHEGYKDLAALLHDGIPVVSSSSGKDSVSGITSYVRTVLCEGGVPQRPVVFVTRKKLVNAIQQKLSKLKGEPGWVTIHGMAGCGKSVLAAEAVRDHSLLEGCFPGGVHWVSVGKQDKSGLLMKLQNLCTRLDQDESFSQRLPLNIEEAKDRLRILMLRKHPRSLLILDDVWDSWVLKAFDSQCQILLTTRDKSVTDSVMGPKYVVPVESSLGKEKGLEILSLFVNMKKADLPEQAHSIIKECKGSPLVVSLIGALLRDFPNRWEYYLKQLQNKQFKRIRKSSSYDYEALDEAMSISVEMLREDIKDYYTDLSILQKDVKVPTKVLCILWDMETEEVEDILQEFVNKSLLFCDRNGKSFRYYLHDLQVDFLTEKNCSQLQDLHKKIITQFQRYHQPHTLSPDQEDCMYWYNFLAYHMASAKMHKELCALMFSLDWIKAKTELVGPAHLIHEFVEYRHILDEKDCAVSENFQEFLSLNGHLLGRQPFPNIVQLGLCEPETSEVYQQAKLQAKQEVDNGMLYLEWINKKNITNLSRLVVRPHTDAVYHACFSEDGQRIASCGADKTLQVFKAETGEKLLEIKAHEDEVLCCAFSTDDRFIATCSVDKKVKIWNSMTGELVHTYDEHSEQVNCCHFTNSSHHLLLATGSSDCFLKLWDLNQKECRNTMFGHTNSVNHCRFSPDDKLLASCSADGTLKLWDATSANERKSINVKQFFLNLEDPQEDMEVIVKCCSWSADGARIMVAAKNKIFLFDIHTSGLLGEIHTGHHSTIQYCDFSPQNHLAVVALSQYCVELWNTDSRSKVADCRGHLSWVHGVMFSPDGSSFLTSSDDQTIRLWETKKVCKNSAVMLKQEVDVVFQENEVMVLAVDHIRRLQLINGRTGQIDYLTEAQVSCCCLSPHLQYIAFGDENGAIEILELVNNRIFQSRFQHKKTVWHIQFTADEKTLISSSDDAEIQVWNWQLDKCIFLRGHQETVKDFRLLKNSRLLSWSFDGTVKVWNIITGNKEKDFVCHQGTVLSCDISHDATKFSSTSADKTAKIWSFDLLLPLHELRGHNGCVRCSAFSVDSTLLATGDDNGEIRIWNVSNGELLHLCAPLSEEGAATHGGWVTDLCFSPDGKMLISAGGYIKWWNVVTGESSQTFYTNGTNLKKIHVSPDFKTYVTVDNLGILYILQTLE
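Material: reconstituted apoptosome with Apaf-1, cytochrome c, caspase-9, procaspase-3, dATP / Buffer or medium: pH 7.5 Hepes buffer with CHAPS, BSA, DTT / Also added: cytochrome c with DEVD-Rh110 / Schedule: compound with Apaf-1, dATP, procaspase-3 30 min, then 50 min reaction, room temperature / Technique: rhodamine 110 fluorescence at Ex 480/Em 540 nm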
MEKK2 WT-MEK5 = modulators of MEK5 binding to wildtype MEKK2, primary screen, biochemical, multiplex bead flow cytometry, Alexa488-MEK5; Mitogen-activated protein kinase kinase kinase 2 (Homo sapiens), Q9Y2U5; Alexa488-MEK5 binding to MEKK2 WT; actives lie on both sides; binding response (% of control), % at 10 µM; 290,000 tested, 1.1% active; AID 1531, 2009; in the data active means binding response below about 67% or above about 130%
MEKK2wt confirm = modulators of MEK5 binding to wildtype MEKK2, confirmation, biochemical, single concentration, multiplex bead flow cytometry; shares compounds with MEKK3 PB1 HTS; 5,900 tested, 2.4% active; Alexa488-MEK5 binding to MEKK2 WT; actives lie on both sides; binding response (% of control), % at 10 µM; in the data active means binding response below about 16% or above about 210%; inactive means in between
MEKK2mut confirm = mutant MEKK2 PB1-MEK5 binding signal retest – biochemical, single concentration, multiplex bead flow cytometry, confirmation; 5,900 tested, 2% active; shares compounds with MEKK3 PB1 HTS; Alexa488-MEK5 binding to MEKK2 mutant; AID 1893, 2009; percent response, % at 10 µM; in the data active means percent response mostly above about 71%, no sharp cut-off; inactive means mostly below about 38%;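 further: higher means compound restores mutant binding toward wildtype level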
MEKK3-MEK5 inh = MEKK3 wild-type PB1 binding to MEK5, inhibitors, confirmation, biochemical, bead multiplex flow cytometry, single concentration, wildtype; shares compounds with MEKK3 PB1 HTS; Alexa488-MEK5 binding to MEKK3; hits give low values; binding response (% of control), % at 10 µM; 5,900 tested, 1.8% active;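 active means binding response below 72% of control, or above a set upper limit, though filed actives all read lower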;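 further: 100% = DMSO only wells and 0% = binding blocked by excess unlabeled MEK5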
* = called active by the depositor; / = no result shown; [ ] = remark or other dose.

SMILES | MEKK3 PB1 HTS | MEKK2 mut-MEK5 | UBC13 inh | Apaf-1 inh | MEKK2 WT-MEK5 | MEKK2wt confirm | MEKK2mut confirm | MEKK3-MEK5 inh
COc1cc(NC(=O)Cn2c(=O)n(CC3CCCO3)c(=O)c3ccccc32)cc(OC)c1 (centres undefined) | 138.0* | 0.0 | -12.4 | 1.6 | 113.0 | 116.0 | 14.0 | 109.0
CN1CCN(C(=O)N2c3ccccc3C=Cc3ccccc32)CC1 | 0.0*[inhibitor] | -26.0 | 4.2 | -4.1 | 0.0*[inhibitor] | 107.0 | 4.0 | 103.0
Cn1nnnc1SCC(=O)NC1CCCc2ccccc21 (centres undefined) | 102.0 | -23.0 | 10.3 | 2.2 | 89.0 | / | / | /
CCc1[nH]nc2c1C(Cc1ccccc1)C(C#N)=C(N)O2 (centres undefined) | 99.0 | 2.0 | -3.7 | -2.0 | 98.0 | / | / | /
CCC(c1nnnn1Cc1ccc2c(c1)OCO2)N1CCN(CC)CC1 (centres undefined) | 131.0* | 5.0 | -6.4 | -9.8 | 122.0 | 99.0 | 1.0 | 102.0
COc1ccc(/C=N/N=C/c2ccc(OC)c(OC)c2)cc1OC | 99.0 | -5.0 | -3.8 | 12.2 | 98.0 | / | / | /
Cc1cc(C)n(-c2cccc(F)n2)n1 | 84.0 | -15.0 | 2.7 | 6.9 | 80.0 | / | / | /
COc1ccc(-c2oc3ncnc(NCCCN(C)C)c3c2-c2ccc(OC)cc2)cc1 | 109.0 | 30.0* | 10.5 | 21.2 | 171.0* | 144.0 | 27.0 | 100.0
Cc1ccc(CNc2nc(C)c(C(=O)N(C)C)s2)cc1 | 102.0 | 0.0 | -4.6 | 7.3 | 99.0 | / | / | /
FC(F)(F)c1nnc2ccc(N3CCCCCC3)nn12 | 81.0*[inhibitor] | -14.0 | -2.4 | 9.2 | 91.0 | 98.0 | -2.0 | 100.0
Cc1ccc(C(=O)C[n+]2cc(Br)cc(Br)c2)cc1[N+](=O)[O-] | 104.0 | 51.0* | -5.9 | 4.6 | 101.0 | 111.0 | 2.0 | 98.0
CCC(C)NC(=O)C1CCN(c2nc(OC)nc(OC)n2)CC1 (centres undefined) | 0.0*[inhibitor] | -4.0 | -0.9 | 1.8 | -1.0*[inhibitor] | 230.0* | 76.0* | 114.0
COc1ccc(CC(=O)N2CCN=C2SCc2ccc([N+](=O)[O-])cc2)cc1 | 130.0* | 3.0 | 5.9 | -6.9 | 118.0 | 95.0 | -4.0 | 99.0
COc1ccc(N2CCN(C(=O)c3cc4c(s3)-c3ccccc3S(=O)(=O)C4)CC2)cc1 | 82.0 | -19.0 | 4.6 | -11.0 | -10.0*[inhibitor] | 101.0 | 5.0 | 104.0
COc1ccc(/C=C/C(=O)OCC(=O)Nc2cccc(C(C)=O)c2)cc1 | 149.0* | 0.0 | -0.1 | 7.1 | 108.0 | 106.0 | 2.0 | 105.0
COc1ccc(C(=O)Nc2ccc3oc(-c4cccnc4)nc3c2)cc1OC | 99.0 | -12.0 | 6.5 | 5.0 | 85.0 | / | / | /
O=C(C(c1ccccc1)c1ccccc1)N1CC[C@@]2(O)CCCC[C@H]2C1 | 100.0 | 5.0 | -13.2 | 4.2 | 100.0 | / | / | /
CCN1CCN(C(CNS(=O)(=O)c2ccc(C)cc2)c2cccnc2)CC1 (centres undefined) | 99.0 | 2.0 | 4.8 | 7.6 | 106.0 | / | / | /
Cc1ccc(S(=O)(=O)N2CCN(CC(=O)N/N=C\C(Cl)=C\c3ccccc3)CC2)cc1 | 137.0* | 0.0 | 5.5 | 12.1 | 106.0 | 96.0 | -5.0 | 99.0
Cc1ccc(NC(=O)NNC(=O)c2cccs2)cc1 | 71.0*[inhibitor] | 0.0 | -7.9 | 3.7 | 94.0 | 102.0 | 0.0 | 106.0
COC1=C/C(=C/c2c(N)n3nc(CC(=O)N4CCCC4)sc3nc2=O)C=CC1=O | 94.0 | 0.0 | -36.0 | 7.0 | 91.0 | / | / | /
Cc1ccccc1OCc1n[nH]c(=S)n1-c1cccc(Cl)c1 | 112.0 | 24.0* | -9.4 | 8.8 | 111.0 | 103.0 | -2.0 | 102.0
Cc1cc(C)nc(SCc2cc(=O)c(OC(=O)c3ccco3)co2)n1 | 113.0 | -1.0 | -2.8 | -1.2 | 101.0 | / | / | /
Cc1ccccc1OCCCC(=O)Nc1ccc(Br)cc1 | 0.0*[inhibitor] | -21.0 | -0.9 | 2.2 | 0.0*[inhibitor] | 112.0 | 8.0 | 109.0
C=CCCN(C(C(=O)OC)C(C)C)S(=O)(=O)c1ccccc1Br (centres undefined) | 104.0 | 4.0 | 9.1 | 14.9 | 105.0 | / | / | /
SMILES | MEKK3 PB1 HTS | MEKK2 mut-MEK5 | UBC13 inh | Apaf-1 inh | MEKK2 WT-MEK5 | MEKK2wt confirm | MEKK2mut confirm | MEKK3-MEK5 inh
CC(C)CC(=O)NC(=S)Nc1ccc(N2CCCC2)c(Cl)c1 | 62.0 | -19.0 | 3.2 | 0.2 | 67.0 | / | / | /
Cc1nn(C)c(C)c1NC(=O)CSc1nc(Cc2ccccc2)nc2c1cnn2-c1ccccc1 | 74.0*[inhibitor] | -9.0 | 8.2 | 2.8 | 81.0 | 101.0 | 3.0 | 100.0
Cc1ccc(N(CC(=O)NC(C)(C)C)C(=O)CNC(=O)c2cccs2)cc1C | 102.0 | -6.0 | 0.5 | 1.9 | 96.0 | / | / | /
CCOC(=O)N1CCN(S(=O)(=O)c2ccc(C(=O)Nc3ccc4c(c3)C(=O)NC4=O)cc2)CC1 | 101.0 | -1.0 | 5.4 | 3.1 | 101.0 | / | / | /
Cc1ccc(NC(=O)/C(=C/c2cccc([N+](=O)[O-])c2)NC(=O)C2CCCCC2)c(C)c1 | 1.0*[inhibitor] | -21.0 | -1.3 | -18.0 | 2.0*[inhibitor] | 107.0 | 3.0 | 103.0
Nc1ccc(Br)c2c1C(=O)c1ccccc1C2=O | 95.0 | -5.0 | -249.9 | 19.5 | 79.0 | / | / | /
CCc1ccc(N(CC(=O)Nc2ccccc2C(=O)N2CCOCC2)S(C)(=O)=O)cc1 | 104.0 | 0.0 | 2.4 | -0.8 | 106.0 | / | / | /
O=C(C[C@@H]1C/C=C\C[C@@H](Cc2ccc(F)cc2)C(=O)OC[C@@H](Cc2ccccc2)NC1=O)N[C@H](CO)Cc1ccccc1 | / | / | -10.6 | 13.9 | / | / | / | /
O=C1c2ccccc2C(=O)N1OCCOCCOCCBr | 1.0*[inhibitor] | -26.0 | 8.1 | -17.1 | -2.0*[inhibitor] | 102.0 | 2.0 | 102.0
Cc1ncc(CN=Cc2ccc(Cl)cc2)c(N)n1 | 99.0 | 9.0 | 5.2 | -5.3 | 98.0 | / | / | /
CC(C)c1ccc(N(C)C(=O)Cc2c(C(=O)O)n(C)c3ccccc23)cc1 | 1.0*[inhibitor] | -15.0 | -5.4 | 5.0 | -1.0*[inhibitor] | 100.0 | 1.0 | 100.0
Cc1sc2ncnc(N3CCC(C(=O)Nc4ccc(OC(F)F)c(Cl)c4)CC3)c2c1C | / | / | 5.2 | 14.8 | / | / | / | /

Compound activity from PubChem.
